Test results reported in PubChem BioAssay AID743247 (Broad Institute, 2014).
Where “and” joins values, the source holds several entries; their conditions need not be identical. Equal entries are not always repeated. The campaign covered roughly 350,000 compounds. About 300 (0.086%) were called active. Shown is part of a subset that was picked to be rich in actives. Unmarked numbers belong to inactive results.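 The calls were made as follows: active = mean inhibition across replicates of 30% or more, regardless of how many single replicates reach that level; inconclusive = mean under 30% yet at least half of replicates reach 30%; inactive = the rest.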

assay: blockers of fibronectin fibrillogenesis by fibroblasts – AH1F cells, Alexa488-fibronectin fluorescence, plate reader, primary screen (AID 743247); conditions: Alexa488-fibronectin deposition fluorescence, overnight, at 12.6 µM, active compounds read high;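 also: positive control wells lacked labelled fibronectin entirely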
Outline: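 Material: AH1F fibroblasts assembling fluorescent fibronectin matrix; amount: 10000 AH1F cells/well; medium: DMEM, 2% serum; reagent: Alexa488-fibronectin, 24 nM final in well; dosing: single compound dose, delivered by pin transfer; incubation: 1 h adhesion, overnight exposure; detection: fluorescence after three HBSS washes, excitation 485 nm, emission 525 nm; measure: fibronectin deposition inhibition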

Row | Compound | inhibition
1 | CC(=O)N1[C@H](CNC(=O)CN(C)C)[C@H](c2ccc(C3=CCCC3)cc2)[C@@H]1CO | 13.6%
2 | C[C@@H](NC(=O)C[C@@H]1C[C@H]2c3cc(NC(=O)C4CCC4)ccc3O[C@H]2[C@@H](CO)O1)c1ccccc1 | 17.4%
3 | O=C1NCCCOCc2cn(nn2)CC[C@@H]1Cc1ccc(-c2ccccc2)cc1 | 1.3%
4 | COc1ccc(S(=O)(=O)N2C[C@@H](O)COC[C@H]3O[C@@H](CC(=O)NCCN4CCCCC4)CC[C@@H]32)cc1 | -7.51%
5 | O=C(Nc1ccccc1Cl)/C(Cl)=C(\Cl)S(=O)c1ccccc1 (centres undefined) | 41.6% (active)
6 | CCCN1C[C@@H](C)[C@@H](OC)CN(C)C(=O)c2cc(NC(=O)Nc3cccc(F)c3)ccc2OC[C@@H]1C | -5.97%
7 | Cc1ccccc1S(=O)(=O)N[C@@H]1CC[C@@H](CCNS(=O)(=O)c2cccc(F)c2)O[C@H]1CO | -1.75%
8 | COc1cccc(C#Cc2ccc3c(c2)[C@@H]2[C@@H](CCN2S(=O)(=O)c2ccc(C)cc2)[C@@H](CO)N3)c1 | 2.44%
9 | CN1c2ccc(-c3cccc(C#N)c3)cc2[C@@H]2[C@@H](CCN2C(=O)NC2CCCCC2)[C@@H]1CO | -3.13%
10 | O=C(C[C@H]1CC[C@@H]2[C@H](COC[C@H](O)CN2CCC(F)(F)F)O1)NCC1CC1 | -3.5%
11 | COC(=O)C[C@H]1CC[C@@H]2[C@@H](COc3ccc(NC(=O)Nc4ccc(Cl)cc4)cc3C(=O)N2C)O1 | -17.5%
12 | O=C1N[C@H](Cc2ccccc2)COCc2cn(nn2)CC[C@@H]1Cc1ccc(-c2ccccc2)cc1 | 7.74%
13 | C[C@H]1CCCCO[C@H](CN(C)C(=O)Nc2ccc(F)cc2)[C@@H](C)CN([C@@H](C)CO)C(=O)c2cc(NC(=O)CCC(F)(F)F)ccc2O1 | 7.35%
14 | COc1ccc2c3c(n(C)c2c1)[C@@H](CO)N(Cc1ccncc1)CC31CN(C(=O)Nc2cccc(F)c2)C1 | -9.67%
15 | CO[C@@H]1CN(C)C(=O)c2cc(NC(=O)C3CC3)ccc2OC[C@H](C)N(C(=O)CN(C)C)C[C@H]1C | -1.48%
16 | C[C@@H](C(=O)N(C)C[C@H]1OCc2ccccc2-c2c(n(C)c3ccccc23)C(=O)N([C@@H](C)CO)C[C@@H]1C)c1ccccc1 | -2.51%
17 | CC(=O)N(C)C[C@@H]1Oc2ccc(N)cc2CC(=O)N(C)C[C@H]1C | -1.05%
18 | CC[C@H]1CC=CC[C@@H](C)Oc2ccccc2C(=O)N(C)[C@H](Cc2ccccc2)C(=O)N1 (mixture of isomers) | 0.881%
19 | C[C@@H]1COCc2cnnn2CC[C@H](Cc2ccccc2)C(=O)N1 | -8.72%
20 | COc1ccccc1S(=O)(=O)N1C[C@@H](O)COC[C@H]2O[C@H](CC(=O)O)CC[C@@H]21 | -7.66%
21 | CS(=O)(=O)Nc1ccc2c(c1)[C@H]1C[C@@H](CC(=O)N3CCOCC3)O[C@@H](CO)[C@H]1O2 | -0.107%
22 | C[C@H](CO)N1C[C@H](C)[C@@H](CN(C)S(C)(=O)=O)Oc2cc(C#CC3CC3)ccc2S1(=O)=O | 5.58%
23 | O=C(CCN1CCN(C/C=C/c2ccccc2)CC1)Nc1ccccc1Cl | 15.1%

Row | Compound | inhibition
24 | O=C(C1CCCCC1)N1CC(=O)N2[C@H](CO)[C@H](c3ccc(-c4ccccc4F)cc3)[C@H]2C1 | -7.64%
25 | COc1cccc(NC(=O)Nc2ccc3c(c2)OC[C@@H](C)NC[C@@H](C)[C@H](OC)CN(C)C3=O)c1 | -4.31%
26 | c1ccc(-c2ccc(C3[C@@H]4CN(Cc5cccnc5)C[C@H]3N4)cc2)cc1 (some centres undefined) | -4.82% and -10.1%
27 | Cc1ccc(Nc2nc(N)nc(CSc3nnc(C)s3)n2)cc1 | -6.84%
28 | CC[C@@H]1CC=CC[C@H](C)Oc2ccccc2C(=O)N(C)[C@H](Cc2ccccc2)C(=O)N1 (mixture of isomers) | -1.05%
29 | C[C@@H]1CN([C@@H](C)CO)C(=O)Cc2cc(NC(=O)Nc3ccc4c(c3)OCO4)ccc2O[C@H]1CN(C)S(=O)(=O)c1ccccc1 | 0.36%
30 | CCCNC(=O)N1[C@@H]2CNC[C@H]1C2c1ccc(-c2cccc(C)c2)cc1 (some centres undefined) | -3.69% and -7.75%
31 | CC(=O)NC[C@H]1[C@H](c2ccc(C3=CCCCC3)cc2)[C@@H](CO)N1C(=O)NC(C)C | -4.24%
32 | O=C(NC1=CC(=O)c2ccccc2C1=O)c1ccccc1 | 62.2% (active)
33 | CC(=O)Nc1cccc2c1O[C@@H](CN(C)C(C)=O)[C@@H](C)CN(C)C2=O | -3.62%
34 | COc1ccccc1NC(=O)N[C@H]1CC[C@H](CCNC(=O)Cc2ccccn2)O[C@@H]1CO | 1.21%
35 | CC(C)NC(=O)N(C)C[C@H]1Oc2c(cccc2N(C)C)C(=O)N(C)C[C@H]1C | 0.739%
36 | CO[C@H]1CN(C)C(=O)c2cc(NS(=O)(=O)c3ccccc3)ccc2OC[C@@H](C)N(Cc2nccs2)C[C@@H]1C | -0.524%
37 | C[C@@H]1CCCCO[C@H](CN(C)C(=O)CCCN(C)C)[C@@H](C)CN([C@@H](C)CO)C(=O)c2cc(NC(=O)c3ccncc3)ccc2O1 | -3.34%
38 | O=C(C[C@H]1C=C[C@@H](NC(=O)c2ccc(F)cc2)[C@@H](CO)O1)NCCc1ccncc1 | 10.9%
39 | CO[C@H]1CN(C)C(=O)c2ccc(NC(=O)C3CC3)cc2OC[C@@H](C)N(C(=O)c2ccccn2)C[C@@H]1C | 2.68%
40 | COCC(=O)N1CC2(CN(S(C)(=O)=O)C2)c2c(n(C)c3cc(OC)ccc23)[C@@H]1CO | -4.29%
41 | C[C@H]1CN(C)C(=O)c2cccc(N(C)C)c2O[C@@H]1CN(C)C | -26.9%
42 | O=C(C[C@@H]1C=C[C@@H](NC(=O)c2cccnc2)[C@H](CO)O1)NCc1ccncn1 | 11.1%
43 | CO[C@@H]1CN(C)C(=O)c2cc(NC(=O)c3cccc(Oc4ccccc4)c3)ccc2OC[C@H](C)NC[C@@H]1C | 15.5%
44 | CNC[C@@H]1Oc2ccc(N(C)C)cc2CC(=O)N(C)C[C@@H]1C | 2.18%
45 | CCCC(=O)Nc1ccc2c(c1)OC[C@H](C)N(CCc1ccccc1)C[C@H](C)[C@@H](OC)CN(C)C2=O | -9.33%
46 | C/C=C/c1ccc(C2[C@H]3CNC[C@@H]2N3CC2CCOCC2)cc1 (some centres undefined) | 3.6%

Row | Compound | inhibition
47 | COc1ccc(S(=O)(=O)N2C[C@H](O)COC[C@@H]3O[C@H](CC(=O)NCCN4CCCCC4)CC[C@H]32)cc1 | 4.18%
48 | O=C(C[C@H]1C[C@H]2c3cc(NC(=O)CC4CC4)ccc3O[C@H]2[C@H](CO)O1)NCc1cc(F)ccc1F | -4.07%
49 | O=C1N[C@H](c2ccccc2)COCc2cn(nn2)CC[C@@H]1Cc1ccc(Cl)cc1 | -8.81%
50 | N#C[C@H]1[C@H](c2ccccc2-c2ccc(F)cc2)[C@H](CO)N1C(=O)Cc1ccncc1 | -14.3%
51 | CC(C)NC(=O)N(C)C[C@H]1Oc2ccc(N(C)C)cc2CC(=O)N(C)C[C@@H]1C | -2.09%
52 | O=C(c1cnccn1)N1CC(=O)N2[C@H](C1)[C@@H](c1ccc(C#CC3CCCC3)cc1)[C@@H]2CO | 0.368%
53 | COc1ccc(-c2ccccc2[C@H]2[C@@H](CO)N(C(=O)c3cccnc3)[C@H]2C#N)cc1 | 0.791%
54 | O=C1[C@H](Cc2ccc(C(F)(F)F)cc2)CCn2nncc2COC[C@@H]2CCCCN12 | 4.17%
55 | CC(=O)c1ccc(Nc2nc(C(N)c3ccccc3)cs2)cc1 (centres undefined) | 30.3% (active)
56 | COC(=O)c1nc(NC(=O)c2ccccc2)n[nH]1 | 5.02%
57 | COc1ccccc1NC(=O)N1[C@@H]2CNC[C@H]1C2c1ccc(-c2ccccc2C)cc1 (some centres undefined) | -3.3%
58 | O=C(N[C@@H]1CC[C@H](CCn2cc(-c3ccccc3)nn2)O[C@H]1CO)c1cnccn1 | 15%
59 | O=C(Nc1cc(F)ccc1F)N[C@H]1CC[C@H](CCn2cc(C3CCCC3)nn2)O[C@@H]1CO | -1.92%
60 | O=C(OCc1ccc(-c2ccccc2)cc1)c1cccc(O)c1 | 7.52%
61 | CC(=O)N1[C@H](CO)[C@H](c2ccccc2)[C@H]1CN(C(=O)c1ccccc1F)C(C)C | -2.39%
62 | CS(=O)(=O)N1C[C@@H]2C(c3ccccc3)[C@H](C1)N2CC(F)(F)F (some centres undefined) | -13.1%
63 | O=C1NCCOCc2cn(nn2)CC[C@@H]1Cc1ccccc1 | -3.44%
64 | CO[C@H]1CN(C)C(=O)c2ccc(NC(=O)C3CCC3)cc2OC[C@H](C)NC[C@@H]1C | 4.29%
65 | C[C@H]1CCCCO[C@@H](CN(C)C(=O)Nc2ccccc2)[C@@H](C)CN([C@@H](C)CO)C(=O)c2cc(NC(=O)CCC(F)(F)F)ccc2O1 | -5.23%
66 | O=C(C[C@H]1CC[C@@H]2[C@H](COC[C@@H](O)CN2CC2CC2)O1)NCC1CC1 | -7.99%
67 | C[C@@H]1CN([C@H](C)CO)C(=O)c2c(c3ccccc3n2C)-c2ccccc2CO[C@@H]1CN(C)Cc1ccccc1C(F)(F)F | 3.35%
68 | CCc1nc2c(OCCOc3ccccc3)cccn2c1N(C)C(=O)c1ccccc1F | -0.297%
69 | C=C(C)C[C@H]1CCn2cc(nn2)COCCNC1=O | -4.67%
